# Data taken from ChEMBL document CHEMBL4049418, “6-OH-Phenanthroquinolizidine Alkaloid and Its Derivatives Exert Potent Anticancer Activity by Delaying S Phase Progression” (J Med Chem, 2017).
# The source made the active and inactive calls. The calls are words filed in the database; no cut-off is given here.
# Assays:
# Bel-7402 [1] = assay: Antiproliferative activity against human Bel7402 cells assessed as reduction in cell viability at 0.012 to 1 uM up to 10 days by fluorescence-based cell imaging method; format: functional
# Summary of the method: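 Live-cell imaging (IncuCyte ZOOM) of BEL-7402 cells seeded at 1.5 × 10⁴ per well in 12-well plates. Cells treated in triplicate with a concentration gradient and imaged continuously for 10 days to build growth curves.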
# Bel-7402 [2] = assay: Cell cycle arrest in human Bel7402 cells assessed as delay in progression of S-phase to G2-phase at 0.1 to 1 uM pre-treated with aphidicolin for 16 hrs followed by compound addition measured up to 24 hrs by propidium iodide staining-based flow cytometric method; format: functional
# Summary of the method: (§1)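 Exponentially growing cells synchronized in early S phase with 0.2 μg/mL aphidicolin for 16 h. Cells released into fresh medium with or without compound for set times. Ethanol-fixed, stained with PI/RNase, and cell cycle distribution read by flow cytometry. Representative of three independent experiments.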
# Bel-7402 [3] = assay: Induction of DNA damage in human Bel7402 cells assessed as increase in gamma-H2AX levels at 0.1 to 10 uM after 1 hr by Western blot analysis; format: functional, cell-based
# Summary of the method: (§2)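 BEL-7402 cells (1.5 × 10⁵ per well, 12-well plates) exposed to compounds for 1 h. Phospho-Chk1 Ser345, phospho-Chk2 Thr68 and γH2AX detected by Western blot. Camptothecin at 1 μM served as the DNA-damage reference.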
# Bel-7402 [4] = assay: Induction of DNA damage in human Bel7402 cells assessed as increase in CHK1 phosphorylation at Ser345 residue at 0.1 to 10 uM after 1 hr by Western blot analysis; format: functional, cell-based; summary of the method: as §2
# Bel-7402 [5] = assay: Induction of DNA damage in human Bel7402 cells assessed as increase in CHK2 phosphorylation at Thr68 residue at 0.1 to 10 uM after 1 hr by Western blot analysis; format: functional, cell-based; summary of the method: as §2
# Bel-7402 [6] = assay: Induction of apoptosis in human Bel7402 cells assessed as viable cells at 1 uM after 72 hrs by Annexin V/propidium iodide staining based flow cytometric analysis (reference value: 92.4%); format: functional; conditions: Bel-7402, 72 h, read-out: Activity
# Bel-7402 [7] = assay: Induction of apoptosis in human Bel7402 cells assessed as early apoptotic cells at 1 uM after 72 hrs by Annexin V/propidium iodide staining based flow cytometric analysis (reference value: 3.66%); format: functional
# Summary of the method: (§3)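 BEL-7402 cells (3 × 10⁵ per well, 6-well plates) exposed for 72 h. Harvested, PBS-washed, resuspended in cold binding buffer with annexin V–FITC and PI, and stained 15 min in the dark at room temperature. Early apoptotic, late apoptotic and necrotic fractions quantified by flow cytometry.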
# Bel-7402 [8] = assay: Induction of apoptosis in human Bel7402 cells assessed as late apoptotic cells at 1 uM after 72 hrs by Annexin V/propidium iodide staining based flow cytometric analysis (reference value: 3.6%); format: functional; summary of the method: as §3
# Bel-7402 [9] = assay: Induction of apoptosis in human Bel7402 cells assessed as necrotic cells at 1 uM after 72 hrs by Annexin V/propidium iodide staining based flow cytometric analysis (reference value: 0.38%); format: functional
# Bel-7402 [10] = assay: Induction of apoptosis in human Bel7402 cells assessed as late apoptotic cells at 10 uM after 72 hrs by Annexin V/propidium iodide staining based flow cytometric analysis (reference value: 3.6%); format: functional; summary of the method: as §3
# Bel-7402 [11] = assay: Induction of apoptosis in human Bel7402 cells assessed as necrotic cells at 10 uM after 72 hrs by Annexin V/propidium iodide staining based flow cytometric analysis (reference value: 0.38%); format: functional
# K562/Adr [12] = assay: Effect on P-gp expression in human K562/ADR cells up to 10 uM after 24 hrs by Western blot analysis; format: functional, cell-based
# KB-V1 = assay: Growth inhibition of human KBV1 cells after 8 days by methylene blue-staining based spectrophotometry; format: functional; conditions: KB-V1, 192 h
# [13] = Growth inhibition of human KB-MDR cells after 8 days by methylene blue-staining based spectrophotometry; format: functional; conditions: 192 h
# [14] = Growth inhibition of human KB-7d cells after 8 days by methylene blue-staining based spectrophotometry; format: functional; conditions: KB7D, 192 h
# [15] = Selectivity ratio of IC50 for human MRC5 cells to IC50 for human A549 cells
# Summary of the method: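 SRB assay: A549 (F-12, 10% FBS) and MRC-5/MRC-9 (EMEM, 10% FBS) treated in triplicate 72 h, fixed with ice-cold 10% TCA, stained with 0.4% SRB in 1% acetic acid, absorbance 540 nm; IC₅₀ by four-parameter logistic fit, mean of ≥3 independent experiments.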
# Bel-7402 [16] = assay: Cell cycle arrest in human Bel7402 cells assessed as delay in progression of S-phase to G2-phase at 10 nM pre-treated with aphidicolin for 16 hrs followed by compound addition measured up to 24 hrs by propidium iodide staining-based flow cytometric method; format: functional; summary of the method: as §1
# Bel-7402 [17] = assay: Inhibition of DNA synthesis in human Bel7402 cells assessed as BrdU incorporation at 1 nM preincubated for 1 hr followed by BrdU addition for 30 mins by FITC/propidium iodide staining based flow cytometry (reference value: 35.5%); format: functional; parameters: scale not given: the % may be the effect or the level left
# Summary of the method: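 BEL-7402 cells (3 × 10⁵ per well) exposed to compounds 1 h, then labeled with 10 μM BrdU for 30 min; trypsinized, fixed in 70% ethanol at −20 °C ≥1 h, 2 N HCl 20 min, neutralized with 0.1 M borate, stained with anti-BrdU-FITC plus PI 30 min; BrdU-positive cells quantified by flow cytometry; three independent experiments, mean + SD.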
# Bel-7402 [18] = assay: Induction of DNA damage in human Bel7402 cells assessed as increase in gamma-H2AX levels at 1 to 100 nM after 1 hr by Western blot analysis; format: functional, cell-based; summary of the method: as §2
# Bel-7402 [19] = assay: Induction of DNA damage in human Bel7402 cells assessed as increase in CHK2 phosphorylation at Thr68 residue at 1 to 100 nM after 1 hr by Western blot analysis; format: functional, cell-based; summary of the method: as §2
# Bel-7402 [20] = assay: Induction of apoptosis in human Bel7402 cells assessed as early apoptotic cells at 10 nM after 72 hrs by Annexin V/propidium iodide staining based flow cytometric analysis (reference value: 3.66%); format: functional; summary of the method: as §3
# Bel-7402 [21] = assay: Induction of apoptosis in human Bel7402 cells assessed as late apoptotic cells at 10 nM after 72 hrs by Annexin V/propidium iodide staining based flow cytometric analysis (reference value: 3.6%); format: functional; summary of the method: as §3
# Bel-7402 [22] = assay: Induction of apoptosis in human Bel7402 cells assessed as necrotic cells at 10 nM after 72 hrs by Annexin V/propidium iodide staining based flow cytometric analysis (reference value: 0.38%); format: functional
# KB = assay: Cell cycle arrest in human KB/VCR cells assessed as delay in progression of S-phase to G2-phase at 10 nM pre-treated with aphidicolin for 16 hrs followed by compound addition measured up to 12 hrs by propidium iodide staining-based flow cytometric method; format: functional; summary of the method: as §1
# K562 = assay: Cell cycle arrest in human K562 cells assessed as delay in progression of S-phase to G2-phase at 1 to 10 nM pre-treated with aphidicolin for 16 hrs followed by compound addition measured up to 24 hrs by propidium iodide staining-based flow cytometric method; format: functional
# K562/Adr [23] = assay: Cell cycle arrest in human K562/ADR cells assessed as delay in progression of S-phase to G2-phase at 1 to 10 nM pre-treated with aphidicolin for 16 hrs followed by compound addition measured up to 24 hrs by propidium iodide staining-based flow cytometric method; format: functional
compound,measurement,setting,value
COc1cc2c3c(c4cc(OC)c(OC)cc4c2cc1OC)[C@H](O)[C@@H]1CCCN1C3,inhibition,Bel-7402 [1],Active
same,Activity,Bel-7402 [2],Active
same,Activity,Bel-7402 [3],inactive
same,Activity,Bel-7402 [4],inactive
same,Activity,Bel-7402 [5],inactive
same,viability at 1 µM,Bel-7402 [6],94.7%
same,Activity,Bel-7402 [7],2.56%
same,Activity,Bel-7402 [8],1.92%
same,Activity,Bel-7402 [9],0.81%
same,Activity,Bel-7402 [10],11.5%
same,Activity,Bel-7402 [11],1.39%
same,Activity,K562/Adr [12],inactive
same,GI50,KB-V1,30 nM
same,GI50,[13],30 nM
same,GI50,[14],30 nM
COc1cc2c3c(c4ccc(O)cc4c2cc1OC)CN1CCCC[C@@H]1C3,Ratio IC50,[15],3 - 4
same,Activity,Bel-7402 [16],Active
same,Activity,Bel-7402 [17],28.6%
same,Activity,Bel-7402 [18],inactive
same,Activity,Bel-7402 [19],inactive
same,Activity,Bel-7402 [20],3.93%
same,Activity,Bel-7402 [21],14.2%
same,Activity,Bel-7402 [22],0.94%
same,Activity,KB,Active
same,Activity,K562,Active
same,Activity,K562/Adr [23],Active
